Legend:
CSNK2A1 mRNA [1] = assay: qPCR gene silencing in OVCAR3 cells; assay type: cell-based; conditions: 48 h, 10% FBS
In short: (§1)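 Cells were seeded at 50,000/well and treated with peptide complexes of CSNK2A1-targeting or non-targeting siRNA at increasing N:P ratios in McCoy's 5A/DMEM with 10% FBS. Medium was replaced after a PBS wash at 24 h, for 48 h total. CSNK2A1 mRNA was quantified by TaqMan qRT-PCR with 18S as reference.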

[2] = system: MCF10a breast epithelial cells; assay: Cell viability of healthy cells; assay type: cell-based; conditions: 48 h
RNase A = target: T1, RNase A (Bos taurus, UniProt P61823); assay: Protection of siRNA from RNase A degradation, agarose gel electrophoresis; assay type: in vitro ADME; conditions: complexes with siNT, 5 μg/mL RNase A, 37°C, 1 h, 6% SDS
T1 sequence (P61823 27-150): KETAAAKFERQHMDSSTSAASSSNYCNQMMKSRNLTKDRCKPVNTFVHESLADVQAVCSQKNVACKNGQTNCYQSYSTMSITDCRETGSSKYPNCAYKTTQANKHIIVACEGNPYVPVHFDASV
In short: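 Non-targeting siRNA (10 μM solution) was mixed with each peptide (10 μM solution in RNase-free water) at several N:P ratios and held 20 min at room temperature. Complexes or free siRNA were left untreated or exposed to 5 μg/mL RNase A at 37°C for 1 h, then dissociated with 6% SDS. Samples were run on 2% agarose at 100 V, ethidium bromide-stained and imaged for intact siRNA.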

CSNK2A1 mRNA [3] = assay: qPCR gene silencing in CAOV3 cells; assay type: cell-based; conditions: CAOV3, 80:1 N:P ratio, 48 h
In short: as §1

## WEADIVADIVADIVAGGG-(d)RRRRRRRRR [DIVA3]
CSNK2A1 mRNA [1]; OVCAR3, siCSNK2A1 complex at 60:1 versus siNT complex
  CSNK2A1 mRNA silencing efficacy: 47%

## WEADIVADIVHDIVADIVAGGG-(d)RRRRRRRRR [DIV3H]
CSNK2A1 mRNA [1]; OVCAR3, siCSNK2A1 complex at 80:1 versus siNT complex
  CSNK2A1 mRNA silencing efficacy: 72%

## WEADIVADIVWDIVADIVAGGG-(d)RRRRRRRRR [DIV3W]
[2]
  cytotoxic effects on healthy cells: no cytotoxic effects were observed
RNase A
  siRNA degradation after incubation with RNase A: Minimal degradation
CSNK2A1 mRNA [3]
  CSNK2A1 mRNA knockdown, maximum: 80%
